The source of these data is ChEMBL document CHEMBL3351273, “NRPS substrate promiscuity leads to more potent antitubercular sansanmycin analogues” (2014).

In brackets after ≈: the same amount, converted by molar mass.

Holding throughout (assay type): functional
In assay [1] the test system is Mycobacterium tuberculosis. Kind of assay: Antibacterial activity against Mycobacterium tuberculosis H37Rv after 5 days by microplate Alamar Blue assay. To be noted: 120 h. Summed up:
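M. tuberculosis H37Rv grown in 7H9; final inoculum 2 × 10^6 cfu/mL. Samples from 20 mg/mL DMSO stocks, 2-fold diluted in 7H9 without Tween 80, tested in triplicate at 37 °C. From day 5, Alamar Blue plus 5% Tween 80 went to a control well; whole plate dosed once bacteria-only well turned pink. Read visually 24 h later; MIC = lowest concentration preventing colour change.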

The test system of assay [2] is Pseudomonas aeruginosa. The assay is described as follows: Antibacterial activity against Pseudomonas aeruginosa 11 after 24 hrs by microdilution test. To be noted: Pseudomonas aeruginosa, 11, 24 h. Summed up: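 CLSI broth microdilution; P. aeruginosa 11 grown in Mueller-Hinton broth, final inoculum 10^6 cells/mL. Samples from 20 mg/mL DMSO stocks, serially diluted, run in triplicate; sansanmycin A as positive control. Incubated 37 °C for 24 h, growth read by eye; MIC = lowest concentration completely inhibiting growth.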
In general terms: Broth dilution looks for growth in wells or tubes with falling amounts of substance.

The subject of assay [3] is Mycobacterium tuberculosis. The assay is described as follows: Ratio of sansanmycin A MIC to compound MIC for Mycobacterium tuberculosis H37Rv after 5 days by microplate Alamar Blue assay.

For the molecule `C[C@@H]([C@H](NC(=O)[C@H](CC[S+](C)[O-])NC(=O)N[C@@H](Cc1c[nH]c2ccccc12)C(=O)O)C(=O)N/C=C1/C[C@@H](O)[C@H](n2ccc(=O)[nH]c2=O)O1)N(C)C(=O)[C@@H](N)Cc1cccc(O)c1` (stereo partly drawn), the MIC is above 32 µg/mL in assay [1] and 16 µg/mL (≈ 18.2 µM) in assay [2].

Consider `CSCC[C@H](NC(=O)N[C@@H](Cc1c[nH]c2ccccc12)C(=O)O)C(=O)N[C@H](C(=O)N/C=C1/C[C@@H](O)[C@H](n2ccc(=O)[nH]c2=O)O1)[C@H](C)N(C)C(=O)C1Cc2cccc(O)c2CN1` (stereo partly drawn), for which the figures for the minimum inhibitory concentration (MIC) in assay [1] and in assay [2] were above 32 µg/mL and above 64 µg/mL, respectively. `CSCC[C@H](NC(=O)N[C@@H](Cc1c[nH]c2ccccc12)C(=O)O)C(=O)N[C@H](C(=O)N/C=C1/C[C@@H](O)[C@H](n2ccc(=O)[nH]c2=O)O1)[C@H](C)N(C)C(=O)C1Cc2cc(O)ccc2CN1` (stereo partly drawn): the results for the minimum inhibitory concentration (MIC) in assay [1] and in assay [2] were 8 µg/mL (≈ 9.13 µM) and above 64 µg/mL, respectively. As for `C[C@@H]([C@H](NC(=O)[C@H](Cc1ccccc1)NC(=O)N[C@@H](Cc1c[nH]c2ccccc12)C(=O)O)C(=O)N/C=C1/C[C@@H](O)[C@H](n2ccc(=O)[nH]c2=O)O1)N(C)C(=O)C1Cc2cccc(O)c2CN1` (stereo partly drawn), the MIC in assay [1] stood at 16 µg/mL (≈ 17.9 µM); in assay [2] it was 32 µg/mL (≈ 35.9 µM). Regarding `C[C@@H]([C@H](NC(=O)[C@H](Cc1ccccc1)NC(=O)N[C@@H](Cc1c[nH]c2ccccc12)C(=O)O)C(=O)N/C=C1/C[C@@H](O)[C@H](n2ccc(=O)[nH]c2=O)O1)N(C)C(=O)C1Cc2cc(O)ccc2CN1` (stereo partly drawn), the MIC amounted to 2 µg/mL (≈ 2.24 µM) in assay [1] and 8 µg/mL (≈ 8.97 µM) in assay [2]. Also, in assay [3], the Ratio is listed as 8. Turning to `CSCC[C@H](NC(=O)N[C@@H](Cc1ccc(O)cc1)C(=O)O)C(=O)N[C@H](C(=O)N/C=C1/C[C@@H](O)[C@H](n2ccc(=O)[nH]c2=O)O1)[C@H](C)N(C)C(=O)C1Cc2cccc(O)c2CN1` (stereo partly drawn), the minimum inhibitory concentration (MIC) in assay [1] is above 32 µg/mL; in assay [2] it was above 64 µg/mL. As for `CSCC[C@H](NC(=O)N[C@@H](Cc1ccc(O)cc1)C(=O)O)C(=O)N[C@H](C(=O)N/C=C1/C[C@@H](O)[C@H](n2ccc(=O)[nH]c2=O)O1)[C@H](C)N(C)C(=O)C1Cc2cc(O)ccc2CN1` (stereo partly drawn), the minimum inhibitory concentration (MIC) in assay [1] was 16 µg/mL (≈ 18.8 µM); in assay [2] it was above 64 µg/mL. Taken in the same sequence, the figures for `C[C@@H]([C@H](NC(=O)[C@H](Cc1ccccc1)NC(=O)N[C@@H](Cc1c[nH]c2ccccc12)C(=O)O)C(=O)N/C=C1/C[C@@H](O)[C@H](n2ccc(=O)[nH]c2=O)O1)N(C)C(=O)[C@@H](N)Cc1cccc(O)c1` were 8 µg/mL (≈ 9.09 µM) and 32 µg/mL (≈ 36.4 µM). Turning to `CSCC[C@H](NC(=O)N[C@@H](Cc1ccc(O)cc1)C(=O)O)C(=O)N[C@H](C(=O)N/C=C1/C[C@@H](O)[C@H](n2ccc(=O)[nH]c2=O)O1)[C@H](C)N(C)C(=O)[C@@H](N)Cc1cccc(O)c1`, the MIC in assay [1] and in assay [2] was 8 µg/mL (≈ 9.51 µM) in each case. With `NNC(=O)c1ccncc1` [ISONIAZID], in assay [1], 0.05 µg/mL (≈ 0.365 µM) was the least that counted as inhibitory (MIC). Still for that read-out and setting: the figure for `CO[C@H]1/C=C/O[C@@]2(C)Oc3c(C)c(O)c4c(O)c(c(/C=N/N5CCN(C)CC5)c(O)c4c3C2=O)NC(=O)/C(C)=C\C=C\[C@H](C)[C@H](O)[C@@H](C)[C@@H](O)[C@@H](C)[C@H](OC(C)=O)[C@@H]1C` [RIFAMPIN] is 0.12 µg/mL (≈ 0.146 µM).

Consider `CSCCC(NC(=O)NC(Cc1c[nH]c2ccccc12)C(=O)O)C(=O)NC(C(=O)N/C=C1\C[C@@H](O)[C@H](n2ccc(=O)[nH]c2=O)O1)C(C)N(C)C(=O)C(N)Cc1cccc(O)c1` (stereo partly drawn) [SANSANMYCIN A], for which the MIC in assay [1] was found to be 16 µg/mL (≈ 18.5 µM); in assay [2], 4 µg/mL (≈ 4.63 µM).

One may read the MIC as the lowest concentration that inhibits growth of the organism. Low readings indicate inhibition by little substance, high ones a need for much substance.
